Shown are actives, neighbours in structure and some others; about 1.5% of the full set was active somewhere.
CendR NRP1 mod – modulators of CendR peptide binding to NRP-1, primary screen, biochemical, fluorescence polarization, uHTS. inhibition, % at 25 µM. actives 0.85% (n = 360,000). FAM-RPARPAR peptide binding to NRP-1. Neuropilin-1 (Homo sapiens), O14786;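 active = inhibition or corrected inhibition above about 18%, plus a signal ratio from 0.5 to 1.5, limit read from the data, passing the limit was not always enough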
Target sequence (O14786 whole entry, looked up): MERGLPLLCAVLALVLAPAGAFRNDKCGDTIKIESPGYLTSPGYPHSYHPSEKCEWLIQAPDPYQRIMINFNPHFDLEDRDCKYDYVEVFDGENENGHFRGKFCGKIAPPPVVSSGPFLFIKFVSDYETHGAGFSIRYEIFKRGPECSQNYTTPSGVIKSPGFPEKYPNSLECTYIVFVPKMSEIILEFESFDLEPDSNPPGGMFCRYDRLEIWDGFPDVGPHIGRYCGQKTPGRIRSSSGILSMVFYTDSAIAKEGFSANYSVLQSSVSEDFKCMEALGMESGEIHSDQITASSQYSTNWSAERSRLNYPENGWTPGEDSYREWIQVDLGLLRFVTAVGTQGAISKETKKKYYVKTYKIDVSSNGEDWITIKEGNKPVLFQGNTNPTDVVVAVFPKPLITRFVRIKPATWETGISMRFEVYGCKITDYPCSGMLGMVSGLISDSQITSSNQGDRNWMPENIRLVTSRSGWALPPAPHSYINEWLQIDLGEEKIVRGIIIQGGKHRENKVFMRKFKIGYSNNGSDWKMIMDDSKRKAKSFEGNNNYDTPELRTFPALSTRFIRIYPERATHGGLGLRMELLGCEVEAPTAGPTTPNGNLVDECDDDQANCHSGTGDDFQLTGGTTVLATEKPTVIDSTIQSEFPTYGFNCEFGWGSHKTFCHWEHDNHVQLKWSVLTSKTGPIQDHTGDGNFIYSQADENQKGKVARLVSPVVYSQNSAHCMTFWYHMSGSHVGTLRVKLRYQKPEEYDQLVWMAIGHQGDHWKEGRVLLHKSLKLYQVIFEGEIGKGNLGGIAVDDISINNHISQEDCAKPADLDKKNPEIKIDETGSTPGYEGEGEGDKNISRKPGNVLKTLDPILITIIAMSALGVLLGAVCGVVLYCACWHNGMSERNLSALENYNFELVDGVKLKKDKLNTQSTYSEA
DNA FID counter – compounds displacing fluorescent DNA intercalator, primary screen, artefact control for HCV NS3 helicase inhibitor project, biochemical, FID fluorescence; inhibition, % at 7.9 µM; AID 1845, 2009; DNA fluorescent intercalator displacement; actives 0.17% (n = 290,000); in the data active = inhibition above about 37%;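 also: higher means more ethidium bromide displaced from hairpin DNA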
MEX-5 binding – MEX-5 zinc finger RNA-binding disruptors – biochemical, C. elegans, fluorescence polarization, MLPCN library, primary screen; MEX-5/FITC-TCR2 RNA binding; stronger effect = lower value; activity score (negative = inhibition of binding), % at 10 µM; actives 0.38% (n = 300,000);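 active = inhibition past about -25% in most replicates, and total fluorescence under double the plate's negative control median, limit read from the data; inconclusive = replicates evenly split on the limit, or fluorescence at least double controls; inactive = too little inhibition in most replicates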
HCV core dimer – inhibitors of HCV core protein dimerization, primary screen, biochemical, TR-FRET, high-throughput. TR-FRET GST/Flag-core106 dimerization, 1536-well. inhibition, % at 5 µM. actives 0.33% (n = 300,000). AID 1899, 2009;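 active = inhibition above the mean of all tested compounds plus 3 SD, set per screening campaign, cut at about 45% in these data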
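System – GST-tagged and Flag-tagged HCV core protein residues 1-106 · Repeats – one well for each compound · Technique – TR-FRET 671 and 617 nm emission · Doses – one concentration, 5 µM, in 0.5% DMSO · Times – 4 h, 22.5 °C incubation · Also added – Eu donor and XL665 acceptor anti-tag antibodies · Measure – percent inhibition of core106 dimerization signal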
A number is an active result; . = inactive; ? = inconclusive; / = no result given; ! = not active in a repeat.

SMILES	CendR NRP1 mod	DNA FID counter	MEX-5 binding	HCV core dimer
Cc1ccccc1-c1nc(CS(=O)(=O)CC(=O)NCCCN2CC(C)CC(C)C2)c(C)o1 (stereo unspecified)	.	37	.	.
CC1(C)Cc2cccc(OC(=O)NC3CCCCC3)c2O1	.	/	/	/
O=C(COC(=O)c1ccccc1)NCc1ccco1	.	.	.	.
CC1=CC(C)C2(CO)COC(c3cccnc3)C1C2C (stereo unspecified)	27	.	.	.
O=S(=O)(c1ccccc1)N1CCN(c2ncccn2)CC1	.	.	.	.
C/C(O)=c1/ccc2cccc3nc(C)nc1c23	.	.	-41	.
CCOC(=O)C1(Cc2cccc(F)c2)CCN(Cc2ccon2)CC1	30.4	.	.	.
CC1(OC(=O)c2ccco2)C(=O)C=C2C=C(C3CC3)OC=C2C1=O (stereo unspecified)	.	/	-34	.
COc1ccc(NC(=O)Nc2nnc([C@@H]3C[C@H](O)[C@@H](CO)O3)s2)cc1	.	/	/	/
CC(=O)c1cccc(OCc2cc(C(=O)NC3CCN(Cc4ccccc4)CC3)no2)c1	27.7	.	/	.
CN1C[C@@H]2C(c3ccc(Cl)nc3)C3(c4ccccc4)CC2(C3)[C@H]1c1ccccc1 (stereo partly specified)	23	/	.	.
COc1cc(C(=O)OCCCOC(=O)c2cc(OC)c(OC)c(OC)c2)cc(OC)c1OC	22	.	.	.
Cc1cc(=O)n2[nH]c(=O)c(N=Nc3ccccc3)c2[nH]1	.	.	-82	.
NC(=O)C1CC(=O)N(c2ccc(OCC(=O)N3CCCC3)cc2)C1 (stereo unspecified)	27.6	/	/	/
CCCCCCCCN1C(=O)[C@H](CC(=O)NCc2ccc(C)o2)C[C@@]2(C(=O)OC)CCCCC=C12	.	/	/	/
O=C1CNC(c2ccccc2)C(c2ccccc2)N1 (stereo unspecified)	.	/	/	/
O=C(O)CSc1cc(C(=O)c2ccccc2O)cn2c(=O)c3c(-c4ccccc4)csc3nc12	.	.	.	54.5
Cc1ccccc1NS(=O)(=O)c1ccc(C(=O)NNC(=O)c2ccccc2O)cc1	.	/	.	.
O=C1/C(=C\c2ccco2)SC(=S)N1c1ccc(O)cc1	.	.	.	.
CCNC(=O)C[C@@H]1C=C[C@@H](NS(=O)(=O)c2ccc(F)cc2)[C@@H](CO)O1	.	/	/	/
O=[N+]([O-])c1cc(-c2csc(NCCc3nc4cc(Cl)c(Cl)cc4n3CCCO)n2)ccc1Cl	31	/	.	.
COc1cc(/C=C2\C(=O)N(c3ccccc3)N=C2C)ccc1Oc1ccc([N+](=O)[O-])cc1[N+](=O)[O-]	.	.	/	.
C(=N\Nc1nc2ccccc2[nH]1)/c1ccc2ncccc2c1	.	.	.	.
CCOC(=O)C1CCCN(C(=O)c2cccc(OC(F)(F)F)c2)CC1 (stereo unspecified)	.	/	/	/
CCN(CC)S(=O)(=O)c1ccc(N2CCOCC2)c(NC(=O)c2c3c(nc4ccccc24)CCC3)c1	.	.	.	77
SMILES	CendR NRP1 mod	DNA FID counter	MEX-5 binding	HCV core dimer
Clc1nnc(NC2CCCCC2)c(Cl)c1Cl	.	/	/	/
O=C(CSC1CN(C(c2ccccc2)c2ccccc2)C1)N/N=C/c1ccccc1	41	.	.	.
Cc1ccc(NC(=O)CN2C(=O)N/C(=C/c3ccco3)C2=O)cc1	.	.	.	53.2
CC(C)(CO)Cc1cc(C(C)(C)C)c(O)c(C(C)(C)C)c1	17.0	/	/	.
O=C(NNC(=O)c1cc2cc3ccccc3nc2s1)c1cccc(Cl)c1	.	.	.	57.5
Nc1nnc2c(n1)CCCC2	.	.	-32.5	.
O=C(O)c1cc([N+](=O)[O-])ccc1Oc1ccccc1	26	/	/	/
Cc1cccc(N2CCN(S(=O)(=O)c3ccc(Cl)nc3)CC2C)c1 (stereo unspecified)	27	/	/	/
COc1ccc(-c2nn(-c3ccccc3)cc2C(=O)Nc2cccc(C(=O)O)c2)cc1[N+](=O)[O-]	.	.	.	.
COc1ccc(CCC(=O)N2CCN(S(=O)(=O)c3ccc(OC)c([N+](=O)[O-])c3)CC2)cc1	.	/	/	/
CSc1ccc(C2=CC(=O)C[C@H](c3ccc(Cl)cc3)C2)cc1	27.8	/	/	/
COc1ccc(CN2C(=O)CN(S(C)(=O)=O)CC2(C)C(=O)Nc2c(C)cccc2C)cc1OC (stereo unspecified)	.	/	/	/
O=C(NCc1ccccc1Cl)c1cccc(NC(=O)c2ccccc2)c1	18	.	.	.
O=C(c1ccc(Cl)cc1)C1C2C(=O)N(c3ccccc3)C(=O)C2C2CCCN21 (stereo unspecified)	.	.	-29	/
CC(C)(C)C1CC=C2C(C#N)=C(N)C(C#N)(C#N)C(c3cccs3)C2C1 (stereo unspecified)	/	.	-41.2	.
COc1ccc(-c2cc(-c3ccccc3)c(C#N)c(SCC(=O)Nc3ncc(C)s3)n2)cc1	.	.	.	56
CCOc1cnc(-c2ccc(Cl)cc2)o1	.	.	.	.
Cc1ccc(S(=O)(=O)N2CC3(O)CN(C(=O)OC(C)C)N(C(=O)OC(C)C)CC3(OC(=O)NCc3ccccc3)C2)cc1 (stereo unspecified)	.	/	/	/
N#CC1=C(N)C2=C(N3CCCCC3)CCCC2C1(C#N)C#N (stereo unspecified)	.	.	-44	.
CN(C)Cc1cc(C(C)(C)C)cc(C(C)(C)C)c1O	.	.	.	.
COc1ccc(/C(O)=C2/C(=O)C(=O)N(CCCN3CCOCC3)C2c2ccc(Cl)cc2)cc1 (stereo unspecified)	.	/	/	/
CC1=NN(c2ccccc2)C(=O)/C1=C\c1ccc(Oc2ccc([N+](=O)[O-])cc2[N+](=O)[O-])cc1	.	.	.	61.5
CC(O)(c1ccccc1)c1nc(-c2ccc3c(c2)OCO3)cs1 (stereo unspecified)	.	/	/	/
CN(C)N1C(=O)/C(=C/c2ccco2)SC1=Nc1ccccc1	.	/	/	.
CCOc1ccc(-c2c(C(=O)N/N=C/c3sccc3C)nnn2-c2nonc2N)cc1	24	.	.	.
SMILES	CendR NRP1 mod	DNA FID counter	MEX-5 binding	HCV core dimer
COc1cc(C(=O)OCC(=O)Nc2c(F)c(F)c(F)c(F)c2F)cc(OC)c1OC	21	.	.	.
Cc1cccc(NS(=O)(=O)c2ccc(C)c(C(=O)NNC(=O)c3csc(N4CCOCC4)n3)c2)c1	.	/	/	/
Nc1cccc(C2=Nc3cccc4cccc(c34)N2)c1	.	.	.	72.1
CC(=O)Nc1ccc(/C=C/C(=O)c2ccc3c(c2)OCCO3)cc1	.	.	-53	.
Cc1ccccc1-c1nc(CS(=O)(=O)CC(=O)NCCCN2CCOCC2)c(C)o1	.	.	.	.
Cc1ccc2nc(SCC(=O)Nc3nonc3C)[nH]c2c1	.	.	.	.
COc1ccccc1CNC(=O)COC(=O)c1cc(C)nc2ccccc12	.	/	/	/
CCOC(=O)c1cnc2c(C)cc(Cl)cc2c1NCCCN1CCOCC1	.	46	.	.
CCOC(=O)C1=C(CSc2nc(-c3ccccc3)ccc2C#N)OC(N)=C(C#N)C1c1cccnc1 (stereo unspecified)	.	.	.	.
COc1ccc(C2Nc3ccccc3C(=O)N2Cc2ccco2)cc1COc1ccccc1F (stereo unspecified)	.	.	.	46

Bioassay records deposited in PubChem by several laboratories.
